Laboratory results taken from ChEMBL document CHEMBL1212911, “Identification of potent and selective amidobipyridyl inhibitors of protein kinase D” (J Med Chem, 2010).
Calls of active or inactive are those of the source. The calls are words filed in the database; no cut-off is given here.

Tests used:
[1] = biological target: T1, Serine/threonine-protein kinase D2 (Homo sapiens, UniProt Q9BZL6); test: Inhibition of PKD2 by TR-FRET assay
T1 sequence (Q9BZL6 whole entry): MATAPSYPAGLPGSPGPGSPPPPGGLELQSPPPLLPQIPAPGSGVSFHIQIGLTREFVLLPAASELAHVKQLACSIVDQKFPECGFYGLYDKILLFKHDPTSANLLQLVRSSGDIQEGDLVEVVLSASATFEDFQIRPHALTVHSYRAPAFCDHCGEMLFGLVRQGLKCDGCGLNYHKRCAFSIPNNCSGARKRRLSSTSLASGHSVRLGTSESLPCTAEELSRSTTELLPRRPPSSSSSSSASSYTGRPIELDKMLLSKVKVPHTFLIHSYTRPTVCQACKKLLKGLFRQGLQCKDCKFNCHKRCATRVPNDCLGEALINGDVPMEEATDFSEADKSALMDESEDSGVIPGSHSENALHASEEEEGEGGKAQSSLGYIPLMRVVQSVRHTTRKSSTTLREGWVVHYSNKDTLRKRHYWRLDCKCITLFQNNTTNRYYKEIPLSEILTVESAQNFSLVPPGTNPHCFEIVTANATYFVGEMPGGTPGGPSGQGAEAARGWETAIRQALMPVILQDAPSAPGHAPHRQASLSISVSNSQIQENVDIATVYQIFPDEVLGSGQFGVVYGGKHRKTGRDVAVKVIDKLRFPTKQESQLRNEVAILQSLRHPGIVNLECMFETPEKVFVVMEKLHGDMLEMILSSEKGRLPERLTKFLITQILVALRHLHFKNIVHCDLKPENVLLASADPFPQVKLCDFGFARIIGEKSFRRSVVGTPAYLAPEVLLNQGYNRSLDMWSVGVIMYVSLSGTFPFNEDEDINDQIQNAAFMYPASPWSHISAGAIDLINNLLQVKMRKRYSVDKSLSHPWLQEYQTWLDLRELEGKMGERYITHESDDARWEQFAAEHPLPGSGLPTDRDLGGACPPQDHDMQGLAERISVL

[2] = biological target: T2, Serine/threonine-protein kinase D1 (Homo sapiens) (UniProt Q15139); test: Inhibition of PKD1 autophosphorylation at 1 uM
T2 sequence (whole entry): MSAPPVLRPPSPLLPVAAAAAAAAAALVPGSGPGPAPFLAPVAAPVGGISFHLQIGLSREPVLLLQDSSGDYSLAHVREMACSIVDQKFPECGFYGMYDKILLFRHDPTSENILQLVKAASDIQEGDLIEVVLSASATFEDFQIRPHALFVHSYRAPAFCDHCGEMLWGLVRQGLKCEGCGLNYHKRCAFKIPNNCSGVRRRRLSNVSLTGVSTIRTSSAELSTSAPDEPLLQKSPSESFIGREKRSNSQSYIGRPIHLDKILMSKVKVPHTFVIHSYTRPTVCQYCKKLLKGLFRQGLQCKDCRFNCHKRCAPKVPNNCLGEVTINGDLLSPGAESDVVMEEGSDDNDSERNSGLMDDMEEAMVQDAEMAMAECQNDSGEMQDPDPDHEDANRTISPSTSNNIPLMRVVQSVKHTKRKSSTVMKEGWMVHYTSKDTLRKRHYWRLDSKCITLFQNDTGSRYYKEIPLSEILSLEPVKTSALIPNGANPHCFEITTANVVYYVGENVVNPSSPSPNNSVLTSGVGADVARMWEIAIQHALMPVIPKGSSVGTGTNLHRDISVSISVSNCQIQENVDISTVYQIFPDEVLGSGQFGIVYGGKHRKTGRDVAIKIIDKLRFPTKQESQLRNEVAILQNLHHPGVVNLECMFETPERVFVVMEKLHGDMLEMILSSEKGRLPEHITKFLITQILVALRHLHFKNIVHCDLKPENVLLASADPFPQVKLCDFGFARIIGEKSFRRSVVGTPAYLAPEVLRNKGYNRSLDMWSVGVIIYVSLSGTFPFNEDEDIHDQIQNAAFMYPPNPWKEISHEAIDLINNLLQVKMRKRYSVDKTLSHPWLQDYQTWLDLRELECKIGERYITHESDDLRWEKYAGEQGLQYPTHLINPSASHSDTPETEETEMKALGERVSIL

[3] = biological target: Serine/threonine-protein kinase MARK1 (Homo sapiens) (UniProt Q9P0L2); test: Inhibition of human MARK1; settings: concentration not given here
Procedure, shortened: (§1)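 Selectivity screen run externally (Invitrogen SelectScreen). Percent inhibition measured at 1 μM compound, mean of 2 measurements.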

[4] = biological target: T3, Serine/threonine-protein kinase D1 (Homo sapiens, UniProt Q15139); test: Inhibition of PKD1 by TR-FRET assay
T3 sequence (Q15139 whole entry): T2 sequence (whole entry)
Procedure, shortened: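 Full-length wild-type PKD1 expressed and purified from Sf9 cells, 0.2 μg/mL, in 35 mM Tris-HCl pH 7.5, 5 mM MgCl2, 0.02% Tween-20, 20 μM ATP, 1 mM DTT. Reaction started with 2 μM biotinylated syntide-2 and run 50 min at room temperature. Stopped with EDTA plus europium anti-rabbit IgG, anti-phospho-syntide-2 antibody and streptavidin-APC. LANCE TR-FRET 665/615 ratio read after 1 h. 11-point curves in triplicate gave IC50.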

[5] = biological target: Beta-1 adrenergic receptor (Homo sapiens, UniProt P08588); test: Inhibition of beta-1 adrenoceptor
[6] = biological target: Calcium/calmodulin-dependent protein kinase type II subunit delta (Homo sapiens) (UniProt Q13557); test: Inhibition of human CaMK2delta; settings: concentration not given here; procedure, shortened: as §1
[7] = Inhibition of PKC-mediated phosphorylation of Ser744/748
[8] = Clearance in Sprague-Dawley rat at 2 mg/kg, iv and 5 mg/kg, po; type: ADME, organism-based; settings: in vivo
Procedure, shortened: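 Rats dosed iv 2 mg/kg (n = 2) or po 5 mg/kg (n = 3) in 10% NMP, 10% Cremophor, 80% pH 4.63 buffer. PK parameters derived from iv dosing, reported as mean ± SD.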

[9] = Drug level in Dahl salt-sensitive rat left ventricle at 5 mg/kg, sc qd; settings: in vivo, read-out: Drug uptake
[10] = Inhibition of alpha1 adrenoceptor
[11] = biological target: Protein kinase C delta type (Homo sapiens) (UniProt Q05655); test: Inhibition of human PKCdelta; settings: concentration not given here; procedure, shortened: as §1
[12] = AUC (0 to 8 hrs) in Dahl salt-sensitive rat at 50 mg/kg, sc; type: ADME, organism-based; design: time < 8 hr, dose 50 mg/kg, route subcutaneous; settings: plasma
Procedure, shortened: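 Dahl salt-sensitive rats given 50 mg/kg sc in 10% 1 N HCl, 90% Captisol in pH buffer (10%). Plasma exposure followed over time to give AUC.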

Rattus norvegicus = species: Rattus norvegicus; test: Inhibition of PMA-induced PKD autophosphorylation in Dahl salt-sensitive rat PBMC
Procedure, shortened: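 Male Dahl salt-sensitive rats, 6–7 weeks old, were switched from a 0.49% to an 8.0% NaCl diet for 2 weeks. Dosing was daily sc (1.0 mL/kg) with vehicle (10% 1 N HCl/90% of 10% captisol, pH 4.6 buffer) or 0.5, 1.5 or 5 mg/kg compound. On day 14, PBMCs were isolated and stimulated with PMA. The read-out was PKD Ser916 autophosphorylation.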

Sequence of Beta-1 adrenergic receptor (P08588 whole entry): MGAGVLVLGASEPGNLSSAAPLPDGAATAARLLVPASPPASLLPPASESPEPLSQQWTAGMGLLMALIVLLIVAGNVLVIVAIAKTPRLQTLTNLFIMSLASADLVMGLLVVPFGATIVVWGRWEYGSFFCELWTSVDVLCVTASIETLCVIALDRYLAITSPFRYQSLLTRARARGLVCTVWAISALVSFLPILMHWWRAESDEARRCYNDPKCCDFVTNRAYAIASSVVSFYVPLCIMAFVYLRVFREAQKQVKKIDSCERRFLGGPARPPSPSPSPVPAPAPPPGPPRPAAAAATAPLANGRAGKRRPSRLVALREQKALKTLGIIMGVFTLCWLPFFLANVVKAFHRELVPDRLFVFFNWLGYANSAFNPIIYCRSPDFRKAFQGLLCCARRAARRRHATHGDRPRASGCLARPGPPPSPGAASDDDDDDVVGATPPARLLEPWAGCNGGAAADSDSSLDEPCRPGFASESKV
Sequence of Protein kinase C delta type (Homo sapiens) (Q05655 whole entry, looked up): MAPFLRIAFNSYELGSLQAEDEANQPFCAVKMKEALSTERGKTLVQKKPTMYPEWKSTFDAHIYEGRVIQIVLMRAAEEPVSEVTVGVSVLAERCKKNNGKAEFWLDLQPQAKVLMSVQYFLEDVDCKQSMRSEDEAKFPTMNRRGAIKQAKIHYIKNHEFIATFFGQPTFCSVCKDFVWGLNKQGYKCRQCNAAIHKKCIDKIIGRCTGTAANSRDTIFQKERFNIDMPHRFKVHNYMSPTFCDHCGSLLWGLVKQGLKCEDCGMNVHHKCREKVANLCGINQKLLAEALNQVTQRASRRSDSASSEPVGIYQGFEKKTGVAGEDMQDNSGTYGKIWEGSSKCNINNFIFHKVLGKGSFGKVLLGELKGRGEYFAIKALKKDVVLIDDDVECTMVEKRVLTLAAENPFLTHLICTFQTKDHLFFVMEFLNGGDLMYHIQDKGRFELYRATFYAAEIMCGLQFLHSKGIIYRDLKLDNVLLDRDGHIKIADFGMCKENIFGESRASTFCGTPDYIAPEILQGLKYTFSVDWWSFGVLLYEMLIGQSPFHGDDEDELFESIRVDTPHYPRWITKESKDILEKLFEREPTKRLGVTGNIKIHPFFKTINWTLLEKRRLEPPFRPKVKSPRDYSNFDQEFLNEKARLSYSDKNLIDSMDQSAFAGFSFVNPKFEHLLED
Sequence of Serine/threonine-protein kinase MARK1 (Homo sapiens) (Q9P0L2 whole entry, looked up): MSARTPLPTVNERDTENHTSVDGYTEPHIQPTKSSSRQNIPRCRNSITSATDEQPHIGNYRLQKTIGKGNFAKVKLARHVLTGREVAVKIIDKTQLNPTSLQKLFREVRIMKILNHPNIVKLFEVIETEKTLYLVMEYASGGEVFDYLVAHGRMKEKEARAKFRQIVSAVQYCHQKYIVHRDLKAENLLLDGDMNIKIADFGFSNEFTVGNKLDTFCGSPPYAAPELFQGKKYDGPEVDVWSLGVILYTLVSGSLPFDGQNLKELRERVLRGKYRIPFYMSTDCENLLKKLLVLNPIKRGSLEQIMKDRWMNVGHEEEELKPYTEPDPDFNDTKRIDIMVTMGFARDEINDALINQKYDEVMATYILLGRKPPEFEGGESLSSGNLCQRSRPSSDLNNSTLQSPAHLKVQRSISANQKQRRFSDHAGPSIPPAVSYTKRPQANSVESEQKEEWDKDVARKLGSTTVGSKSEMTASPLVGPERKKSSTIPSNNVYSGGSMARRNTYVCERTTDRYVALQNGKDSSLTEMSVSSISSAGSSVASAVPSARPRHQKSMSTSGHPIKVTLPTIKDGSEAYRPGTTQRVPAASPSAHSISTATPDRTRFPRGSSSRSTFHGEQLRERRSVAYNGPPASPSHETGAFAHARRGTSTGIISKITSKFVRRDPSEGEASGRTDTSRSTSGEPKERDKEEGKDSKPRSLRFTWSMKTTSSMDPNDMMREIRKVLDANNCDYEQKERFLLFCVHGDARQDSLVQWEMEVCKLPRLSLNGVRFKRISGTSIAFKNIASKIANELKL
Sequence of Calcium/calmodulin-dependent protein kinase type II subunit delta (Homo sapiens) (Q13557 whole entry): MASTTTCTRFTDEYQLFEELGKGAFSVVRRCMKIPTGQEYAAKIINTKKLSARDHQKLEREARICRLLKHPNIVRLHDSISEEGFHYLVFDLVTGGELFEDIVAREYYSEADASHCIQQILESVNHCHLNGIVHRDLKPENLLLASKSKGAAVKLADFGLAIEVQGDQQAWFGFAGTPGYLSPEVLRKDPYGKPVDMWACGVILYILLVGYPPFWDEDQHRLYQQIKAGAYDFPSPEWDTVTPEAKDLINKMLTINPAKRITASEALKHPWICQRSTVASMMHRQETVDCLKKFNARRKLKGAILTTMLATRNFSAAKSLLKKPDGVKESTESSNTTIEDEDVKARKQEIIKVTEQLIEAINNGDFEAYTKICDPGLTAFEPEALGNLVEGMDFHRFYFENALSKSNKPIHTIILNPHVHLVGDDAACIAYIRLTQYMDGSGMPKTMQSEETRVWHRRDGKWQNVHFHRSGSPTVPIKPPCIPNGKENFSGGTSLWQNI

IC50 [1]: 9 nM
inhibition [2]: Active
inhibition [3]: 24%
IC50 [4]: 1 nM
IC50 [5]: 8300 nM
inhibition [6]: 26%
inhibition [7]: inactive
clearance [8]: 97 mL/min/kg
concentration [9]: 12 µM
IC50 [10]: 3000 nM
inhibition [11]: 22%
AUC(0-t) at 8 h [12]: 25.8 µM·h
inhibition (Rattus norvegicus): inactive
SMILES: NC(=O)c1cc(-c2ccnc(NC3CCCCC3)c2)nc(N2CCNCC2)c1
